Experimental data published in PMC3726261 (Cancer, 2012).
Entries after “also recorded” stand apart in the source; their conditions may differ. Marks after values point to notes of the source that are not given here.

What was measured:
[1] = test system: adiponectin; assay: Plasma adiponectin; format: in vivo, human
In short: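 Blood was drawn at baseline (before cycle 1) and every 3 weeks thereafter from patients with advanced solid malignancies given oral drug twice daily at 0.10–1.15 mg in 21-day cycles. Plasma adiponectin was quantified by solid-phase quantitative sandwich enzyme immunoassay. A population pharmacokinetic/adiponectin model using data from every patient defined the dose–response relation and predicted the increase relative to pretreatment.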

[2] = test system: patients with advanced solid malignancies; assay: Phase 1 dose-escalation study: safety, treatment-emergent adverse events; format: in vivo; settings: for Abdominal distension (related TEAE) / Anemia (related TEAE) / Anorexia (related TEAE) / At least 1 related TEAE / Chest discomfort (related TEAE) / Constipation (related TEAE) / Cough (related TEAE) / Dyspepsia (related TEAE) / Dyspnea (related TEAE) / Edema (related TEAE) / Face edema (related TEAE) / Fatigue (related TEAE) / Fluid retention (related TEAE) / Increased appetite (related TEAE) / Insomnia (related TEAE) / Muscle spasms (related TEAE) / Myalgia (related TEAE) / Nausea (related TEAE) / Peripheral edema (related TEAE) / Pleural effusion (related TEAE) / Rash (related TEAE) / Vomiting (related TEAE) / Weight increase (related TEAE): N = 31 patients
[3] = test system: human colorectal tumor xeno-grafts; settings: human colorectal tumor xeno-grafts in nude rodents; cited from earlier work
[4] = in vivo; cited from earlier work
[5] = Grade 3 (dose-limiting toxicity)
[6] = Patient 20, 0.75 mg twice daily, by cycle 3, day 1, CTCAE grade 4

## Cc1cc(Oc2ccc3nc(COc4ccc(CC5SC(=O)NC5=O)cc4)n(C)c3c2)cc(C)c1N (centres unmarked) [Efatutazone]
[1]; after 4 weeks of treatment at all dose levels
  Change in adiponectin levels: increased
[1]; at optimal dose, population-based pharmacokinetic/adiponectin modeling
  Predicted increase in adiponectin expression levels relative to pretreatment: > 90%
[2]; 0.10-, 0.25-, and 1.15-mg cohorts, not dose dependent
  Dose-limiting toxicities: Three episodes of dose-limiting toxicities; also recorded: Three DLTs related to fluid retention
[2]; 31 patients
  Patients with at least 1 treatment-related AE: 100%
[2]; 31 treated patients
  Grade ≥4 edema: No patient
[2]; Grade 1
  Abdominal distension (related TEAE): 1 (3.2) No. (%)
  Anemia (related TEAE): 5 (16.1) No. (%)
  Anorexia (related TEAE): 3 (9.7) No. (%)
  At least 1 related TEAE: 13 (41.9) No. (%)
  Chest discomfort (related TEAE): 1 (3.2) No. (%)
  Constipation (related TEAE): 2 (6.5) No. (%)
  Cough (related TEAE): 3 (9.7) No. (%)
  Dyspepsia (related TEAE): 2 (6.5) No. (%)
  Dyspnea (related TEAE): 4 (12.9) No. (%)
  Edema (related TEAE): 1 (3.2) No. (%)
  Face edema (related TEAE): 2 (6.5) No. (%)
  Fatigue (related TEAE): 10 (32.3) No. (%)
  Fluid retention (related TEAE): 2 (6.5) No. (%)
  Increased appetite (related TEAE): 3 (9.7) No. (%)
  Insomnia (related TEAE): 1 (3.2) No. (%)
  Muscle spasms (related TEAE): 1 (3.2) No. (%)
  Myalgia (related TEAE): 2 (6.5) No. (%)
  Nausea (related TEAE): 5 (16.1) No. (%)
  Peripheral edema (related TEAE): 8 (25.8) No. (%)
  Pleural effusion (related TEAE): 1 (3.2) No. (%)
  Rash (related TEAE): 2 (6.5) No. (%)
  Vomiting (related TEAE): 2 (6.5) No. (%)
  Weight increase (related TEAE): 17 (54.8) No. (%)
[2]; Grade 2
  Abdominal distension (related TEAE): 1 (3.2) No. (%)
  Anemia (related TEAE): 3 (9.7) No. (%)
  Anorexia (related TEAE): 0 No. (%)
  At least 1 related TEAE: 11 (35.5) No. (%)
  Chest discomfort (related TEAE): 0 No. (%)
  Constipation (related TEAE): 0 No. (%)
  Cough (related TEAE): 1 (3.2) No. (%)
  Dyspepsia (related TEAE): 0 No. (%)
  Dyspnea (related TEAE): 0 No. (%)
  Edema (related TEAE): 0 No. (%)
  Face edema (related TEAE): 0 No. (%)
  Fatigue (related TEAE): 2 (6.5) No. (%)
  Fluid retention (related TEAE): 1 (3.2) No. (%)
  Increased appetite (related TEAE): 0 No. (%)
  Insomnia (related TEAE): 1 (3.2) No. (%)
  Muscle spasms (related TEAE): 1 (3.2) No. (%)
  Myalgia (related TEAE): 0 No. (%)
  Nausea (related TEAE): 1 (3.2) No. (%)
  Peripheral edema (related TEAE): 7 (22.6) No. (%)
  Pleural effusion (related TEAE): 1 (3.2) No. (%)
  Rash (related TEAE): 0 No. (%)
  Vomiting (related TEAE): 1 (3.2) No. (%)
  Weight increase (related TEAE): 0 No. (%)
[2]; [5]
  Edema (related TEAE): 2 (6.5) ^b No. (%)
  Pleural effusion (related TEAE): 1 (3.2) ^b No. (%)
[2]; Grade 3
  Abdominal distension (related TEAE): 0 No. (%)
  Anemia (related TEAE): 4 (12.9) No. (%)
  Anorexia (related TEAE): 0 No. (%)
  At least 1 related TEAE: 6 (19.4) No. (%)
  Chest discomfort (related TEAE): 1 (3.2) No. (%)
  Constipation (related TEAE): 0 No. (%)
  Cough (related TEAE): 0 No. (%)
  Dyspepsia (related TEAE): 0 No. (%)
  Dyspnea (related TEAE): 1 (3.2) No. (%)
  Face edema (related TEAE): 0 No. (%)
  Fatigue (related TEAE): 2 (6.5) No. (%)
  Fluid retention (related TEAE): 0 No. (%)
  Increased appetite (related TEAE): 0 No. (%)
  Insomnia (related TEAE): 0 No. (%)
  Muscle spasms (related TEAE): 0 No. (%)
  Myalgia (related TEAE): 0 No. (%)
  Nausea (related TEAE): 0 No. (%)
  Peripheral edema (related TEAE): 1 (3.2) No. (%)
  Rash (related TEAE): 0 No. (%)
  Vomiting (related TEAE): 0 No. (%)
  Weight increase (related TEAE): 0 No. (%)
[2]; Grade 4
  Abdominal distension (related TEAE): 0 No. (%)
  Anemia (related TEAE): 0 No. (%)
  Anorexia (related TEAE): 0 No. (%)
  At least 1 related TEAE: 1 (3.2) ^a No. (%)
  Chest discomfort (related TEAE): 0 No. (%)
  Constipation (related TEAE): 0 No. (%)
  Cough (related TEAE): 0 No. (%)
  Dyspepsia (related TEAE): 0 No. (%)
  Dyspnea (related TEAE): 0 No. (%)
  Edema (related TEAE): 0 No. (%)
  Face edema (related TEAE): 0 No. (%)
  Fatigue (related TEAE): 0 No. (%)
  Fluid retention (related TEAE): 0 No. (%)
  Increased appetite (related TEAE): 0 No. (%)
  Insomnia (related TEAE): 0 No. (%)
  Muscle spasms (related TEAE): 0 No. (%)
  Myalgia (related TEAE): 0 No. (%)
  Nausea (related TEAE): 0 No. (%)
  Peripheral edema (related TEAE): 0 No. (%)
  Pleural effusion (related TEAE): 0 No. (%)
  Rash (related TEAE): 0 No. (%)
  Vomiting (related TEAE): 0 No. (%)
  Weight increase (related TEAE): 0 No. (%)
[2]; Overall
  Abdominal distension (related TEAE): 2 (6.5) No. (%)
  Anemia (related TEAE): 12 (38.7) No. (%)
  Anorexia (related TEAE): 3 (9.7) No. (%)
  At least 1 related TEAE: 31 (100) No. (%)
  Chest discomfort (related TEAE): 2 (6.5) No. (%)
  Constipation (related TEAE): 2 (6.5) No. (%)
  Cough (related TEAE): 4 (12.9) No. (%)
  Dyspepsia (related TEAE): 2 (6.5) No. (%)
  Dyspnea (related TEAE): 5 (16.1) No. (%)
  Edema (related TEAE): 3 (9.7) No. (%)
  Face edema (related TEAE): 2 (6.5) No. (%)
  Fatigue (related TEAE): 14 (45.2) No. (%)
  Fluid retention (related TEAE): 3 (9.7) No. (%)
  Increased appetite (related TEAE): 3 (9.7) No. (%)
  Insomnia (related TEAE): 2 (6.5) No. (%)
  Muscle spasms (related TEAE): 2 (6.5) No. (%)
  Myalgia (related TEAE): 2 (6.5) No. (%)
  Nausea (related TEAE): 6 (19.4) No. (%)
  Peripheral edema (related TEAE): 16 (51.6) No. (%)
  Pleural effusion (related TEAE): 3 (9.7) No. (%)
  Rash (related TEAE): 2 (6.5) No. (%)
  Vomiting (related TEAE): 3 (9.7) No. (%)
  Weight increase (related TEAE): 17 (54.8) No. (%)
[2]; [6]
  Serum cholesterol, peak: 515 mg/dL
  Serum triglycerides, peak: 4525 mg/dL
[2]; all dose levels
  Cardiac dysfunction (serial electrocardiograms and echocardiograms): did not reveal any evidence of cardiac dysfunction; also recorded: no measurable cardiotoxicity
  Patients with anemia (treatment-related AE): 38.7%
  Patients with fatigue (treatment-related AE): 45.2%
  Patients with peripheral edema: 51.6%
  Patients with weight increase (treatment-related AE): 54.8%
[2]; doses 0.10 to 1.15 mg PO twice daily
  Maximum tolerated dose (MTD): not reached
[2]; regardless of attribution (bronchospasm; hypercholesterolemia and hypertriglyceridemia)
  Patients with grade 4 TEAEs: Two patients
[3]
  Growth of tumor xenografts: inhibits
[4]
  Tolerability of single dose: well tolerated
